WT yeast gro inh – growth inhibition of WT strain, primary screen, mitochondrial fusion inhibitor project, WT and mutant strains, chemical genetic. 190,000 compounds, 2.1% hits. AID 1362, 2008. mitochondrial fusion phenotypic screen. inhibition, % at 10 µM; in the data active = inhibition above about 58%; tested in S. cerevisiae
RAM inhibit – inhibitors of the yeast RAM network, primary screen, dse1pr::URA3 reporter, 5-FOA selection. S. cerevisiae dse1pr::URA3 reporter, 5-FOA growth OD615, 2 d; analog-sensitive cbk1-as2 kinase mutant strain. inhibition, % at 50 µM. AID 868, 2007. 190,000 compounds, 1.8% hits;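 active = inhibition above a set limit, 3 SD over mean compound inhibition, cut at about 8.4% in these data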;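 also: 0% = DMSO-only wells with no growth and 100% = 10 µM 1-NA-PP1 full growth; inhibition rescues growth on 5-FOA so higher OD means more RAM inhibition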
Hck-Nef inh – inhibitors of Nef-activated human Hck kinase, primary screen, biochemical, Z-Lyte FRET, 384-well, Hck-YEEI. Tyrosine-protein kinase HCK (Homo sapiens), P08631. Recombinant Hck-YEEI plus Nef, Z-Lyte FRET kinase assay. inhibition, % at 20 µM. 220,000 compounds, 0.68% hits;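 active = Hck-Nef kinase inhibition above about 50%, limit read from the data; inactive = inhibition below that limit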;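 also: 0% = DMSO with Hck plus Nef and 100% = Hck alone without Nef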
Calb biofilm kill – clotrimazole potentiators killing C. albicans biofilm, primary screen, 4-compound mixtures; inhibition, % at 7.6 µM; AID 1242, 2008; C. albicans biofilm persisters + clotrimazole, fluorescence viability; primary screen in compound mixtures of four per well; 120,000 compounds, 0.02% hits;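 active = inhibition above 30.3% in the primary screen of four-compound pools, then above 30% when the compound was retested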;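 also: compounds exposed to preformed 24 h biofilms for 48 h; 0% = untreated biofilm control and 100% = clotrimazole plus chlorhexidine kill blank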
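Test system: C. albicans biofilms. Buffer or medium: RPMI/MOPS medium, pH 7.0. Timing: 48 h compound exposure at 37 °C. Technique: Alamar Blue fluorescence. Evaluation: percent inhibition of biofilm viability.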
NCF1 inh – p47phox/p22phox peptide binding inhibitors, primary screen, biochemical, uHTS, NADPH oxidase regulatory subunit; Neutrophil cytosol factor 1 (Homo sapiens), P14598; fluorescence polarization, 2 h; inhibition, % at 24.7 µM; 220,000 compounds, 0.53% hits;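 active = inhibition above about 30%, limit read from the data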;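 also: 0% = p47phox with labelled peptide and 100% = labelled peptide alone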
Target sequence (P14598 whole entry, looked up): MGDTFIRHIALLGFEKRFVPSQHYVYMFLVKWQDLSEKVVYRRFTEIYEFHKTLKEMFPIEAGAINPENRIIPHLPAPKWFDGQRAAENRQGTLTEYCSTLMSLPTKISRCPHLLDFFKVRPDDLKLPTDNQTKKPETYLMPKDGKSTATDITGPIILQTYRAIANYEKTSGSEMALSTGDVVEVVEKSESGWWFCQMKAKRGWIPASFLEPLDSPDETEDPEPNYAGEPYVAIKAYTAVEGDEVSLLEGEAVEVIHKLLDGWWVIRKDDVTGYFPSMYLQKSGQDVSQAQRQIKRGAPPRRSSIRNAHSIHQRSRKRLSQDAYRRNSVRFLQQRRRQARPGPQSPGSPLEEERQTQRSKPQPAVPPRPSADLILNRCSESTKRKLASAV
Arbovirus anti – antivirals against arbovirus infection, primary screen, cell-based, full library, 10K replicate subset. arbovirus infection cell-based antiviral screen. AID 1251, 2008. inhibition, % at 10 µM. 200,000 compounds, 0.37% hits; in the data active = inhibition above about 30%
RAM efflux-def – 5-FOA growth of efflux-deficient control yeast, dose response, counter-screen for RAM network inhibitor project, S. cerevisiae, OD615; S. cerevisiae efflux-deficient reporter strain, 5-FOA growth OD615, 2 days; shares compounds with RAM inhibit; max inhibition, %; 1,200 tested, under 10 active; AID 1305, 2008; call rule not given here;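 also: plate controls were vehicle for no effect and reference inhibitor for full effect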
* hit, by the source's call; x = no result given. Sampled rows, rich in hits. Any-hit rate of the full collection: about 4.6%.

SMILES | WT yeast gro inh | RAM inhibit | Hck-Nef inh | Calb biofilm kill | NCF1 inh | Arbovirus anti | RAM efflux-def
CCCN1C=CC(=C/C=C(\C#N)C(=O)OCC)C=C1 | -18.7 | 0.0 | -0.7 | x | -8.2 | 1.9 | x
CC(C)OCCCNC(=O)Cc1ccc(Br)cc1 | 8.5 | 3.1 | 4.6 | 14.6 | 0.2 | 5.3 | x
CC1CC(C)CN(S(=O)(=O)c2ccc(NC(=S)NC(=O)c3ccccc3)cc2)C1 (centres undefined) | -2.0 | 2.8 | 7.0 | 8.0 | -21.2 | -7.2 | x
O=C(O)C1CCCN1C(=O)Nc1ccc(Cl)cc1 (centres undefined) | 0.2 | 0.7 | 2.3 | 13.6 | -4.0 | 1.2 | x
COC(=O)Cc1ccc(N(Cc2ccccc2F)S(=O)(=O)c2ccc(Cl)cc2)cc1 | 68.8* | 15.5* | -2.3 | 9.6 | 1.4 | 1.9 | 1.1
O=C(COC(=O)c1ccccc1Cc1ccccc1)Nc1ccc(SC(F)F)cc1 | 70.5* | 14.3* | -2.2 | 9.7 | -2.6 | -22.0 | 4.3
COc1ccccc1Nc1nc2c(C)cccc2cc1C#N | -5.5 | 13.1* | -1.0 | x | -18.0 | -1.6 | 3.5
CCCCCOc1ccc(C(=O)OCC(=O)Nc2cc(C)c(C)cc2[N+](=O)[O-])cc1 | -6.1 | 11.6* | -0.4 | 12.5 | -1.6 | -6.1 | 6.0
CC(O)C1CCC2C3CC[C@H]4CC(O)CCC4(C)C3CC3(OCCO3)C12C (some centres undefined) | 23.7 | 1.7 | -19.5 | x | -5.4 | 3.4 | x
COc1cc(CNn2c(C)n[nH]c2=S)cc(Cl)c1OCc1ccccc1 | 5.1 | 12.8* | -0.9 | x | -5.3 | -0.9 | 1.7
COc1ccc2c([N+](=O)[O-])c(Cl)[nH]c2c1 | -16.3 | 0.1 | 8.1 | 11.7 | 8.3 | 2.5 | x
Cc1ccc(S(=O)(=O)N2c3cc(C)ccc3OCC2C(C)(C)C)cc1 (centres undefined) | 68.8* | 12.7* | 1.5 | x | -10.0 | -16.1 | 3.9
Nc1ncnc(Sc2ccccc2)c1[N+](=O)[O-] | -8.5 | 72.5* | 0.4 | 6.1 | -6.6 | -13.0 | 3.8
Cn1c(=O)c2c(nc(NCc3ccco3)n2CC(O)CO)n(C)c1=O (centres undefined) | -5.3 | 2.6 | 16.1 | 5.2 | 4.2 | -4.0 | x
CCCCOC(=O)c1ccc(NC(=O)c2c(Cl)ccc(Cl)c2OC)cc1 | 43.7 | 17.9* | -0.7 | 6.1 | -16.9 | -16.2 | 3.0
COc1ccc(C(=O)NCC(=O)OCc2cccc(Br)c2)cc1 | 12.3 | 12.6* | 0.6 | x | 1.9 | 0.0 | 2.7
CC(=O)OCCCNc1cc(Sc2ccc(Cl)cc2)c2nonc2c1[N+](=O)[O-] | -13.9 | 11.6* | 1.1 | 11.0 | -15.3 | -44.3 | 2.1
Cc1ccc(C(=O)c2ccccc2C(=O)OCC(=O)NCCc2ccc(Cl)cc2Cl)cc1 | 31.0 | 15.1* | -17.6 | 16.3 | -19.1 | 7.8 | 2.6
CCCN(Cc1ccccc1)C(=S)Nc1ccc(F)cc1 | 34.7 | 1.9 | 24.9 | 4.6 | -8.2 | 8.7 | x
CCOC(=O)c1c(-c2ccc(OC)cc2)csc1NC(=O)CSc1ccccc1 | -45.1 | 14.9* | 1.2 | x | -93.9 | -9.0 | 3.1
COc1ccc(S(=O)(=O)Nc2ccc(S(=O)(=O)N3CCCCC3)cc2)cc1 | 8.2 | 3.9 | 0.3 | x | -18.4 | 10.2 | x
O=C(/C=C/c1cccc([N+](=O)[O-])c1)NCCSCc1ccc(Cl)cc1Cl | 21.0 | 11.8* | 0.5 | 22.9 | -3.9 | -10.7 | 2.7
COc1ccc(C(C)(C)C)cc1NC(=O)COC(=O)c1cc(SC)ccc1Cl | 0.3 | 13.2* | 1.1 | 18.9 | -17.2 | -5.8 | 4.1
CCOC(=O)/C(C#N)=C(C)/C=C1\Sc2ccccc2N1CC | 6.5 | 21.6* | 3.1 | 16.1 | -10.9 | -18.9 | 2.9
COc1ccc(OCCN(C)Cc2ccccc2)cc1 | 11.4 | 0.8 | 2.3 | x | -10.0 | 3.1 | x
SMILES | WT yeast gro inh | RAM inhibit | Hck-Nef inh | Calb biofilm kill | NCF1 inh | Arbovirus anti | RAM efflux-def
Cc1ccccc1OCC(=O)OCC(=O)c1ccc(OC(=O)c2ccccc2)cc1 | -25.2 | 13.6* | -0.6 | x | -2.8 | -1.5 | 2.8
CCCCN(CCCC)c1nc2ccccc2nc1C(C#N)C(=O)NCCCOC (centres undefined) | 14.6 | 14.8* | -1.8 | x | -29.7 | -9.9 | 5.2
CC(CCc1ccccc1)NC(=O)CNC(=S)N(Cc1cccs1)C1CCCC1 (centres undefined) | 28.2 | 11.9* | 27.6 | 10.4 | -1.8 | -29.0 | 4.8
CON/C=C(\C=Nc1ccccc1)c1ncc(C(F)(F)F)cc1Cl | 31.0 | 6.0 | 0.5 | x | 0.9 | 12.5 | x
Fc1ccc(N2CCN(c3nc(-c4ccco4)cc(C(F)(F)F)n3)CC2)cc1 | 8.2 | 14.3* | 0.6 | x | -8.8 | 15.1 | 3.8
COc1ccc(OC2C(=O)N(Cc3ccc4c(c3)OCO4)C2c2cccs2)cc1 (centres undefined) | 0.1 | 13.2* | -0.5 | x | -6.8 | -4.2 | 2.9
COCCCNC(=O)c1ccc(Cn2c(=O)c3ccccc3n(Cc3ccc(C)cc3)c2=O)cc1 | 6.3 | 12.2* | 0.9 | x | -1.9 | -1.8 | 4.7
CSc1nc2ccc(NS(=O)(=O)c3ccc(Br)s3)cc2s1 | x | x | 9.6 | 24.9 | -15.5 | x | x
CNC(=S)N(CCc1ccc(OC)c(OC)c1)Cc1cc2c(C)cc(C)cc2[nH]c1=O | -21.7 | 15.9* | 5.9 | 8.8 | -10.5 | 8.1 | 2.0
CN(C)S(=O)(=O)c1ccc2[nH]cc(/C=C/c3nc4ccccc4c(=O)n3-c3ccccc3)c2c1 | 27.4 | 13.3* | 1.2 | x | -39.2 | -14.4 | 6.0
Cc1ccc(S(=O)(=O)N2CCN(Cc3cc(C(C)C)ccc3O)CC2)cc1 | 51.3 | 1.7 | -1.6 | x | -3.2 | 30.4* | x
CCN(CC)c1ccc2c(C)c(-c3ccc(N)cc3)c(=O)oc2c1 | 6.6 | 2.6 | 6.9 | x | 3.5 | -18.2 | x
COc1ccc2c(Cl)c(C(=O)N/N=C3\CCCC(=O)C3)sc2c1 | 3.8 | 2.1 | -7.0 | -4.1 | -54.3 | -18.1 | x
CCN(CC1COc2ccccc2O1)C(=S)Nc1ccc(F)cc1 (centres undefined) | 11.2 | 0.0 | 3.6 | 10.7 | -9.8 | 17.9 | x
CN1/C(=C/C=C(C#N)C#N)C=Cc2ccccc21 | x | x | -10.6 | 21.7 | -262.6 | x | x
CCn1c(=S)[nH]c2scc(-c3cccs3)c2c1=O | 25.2 | 3.9 | 14.8 | 6.4 | 1.6 | 3.1 | x
CC(C)COc1ccc(/C=C2/Sc3ccccc3C2=O)cc1 | 13.6 | 20.9* | -0.4 | x | -44.6 | -4.5 | 6.9
COCCN1C(=O)c2cc(C(=O)Nc3ccc(OC)c(OC)c3)ccc2C1Nc1ccc(OC)c(OC)c1 (centres undefined) | 7.4 | 4.2 | 13.3 | 11.7 | 0.5 | -2.7 | x
CCCCSc1nnc([C@H](CC(C)C)NC(=O)OC(C)(C)C)o1 | 5.8 | 16.4* | 0.6 | x | 2.9 | 7.7 | 1.6

From PubChem BioAssay
